Data: ChEMBL document CHEMBL1139336, “Discovery of alpha-amidosulfones as potent and selective agonists of CB2: synthesis, SAR, and pharmacokinetic properties” (Bioorg Med Chem Lett, 2009)

Columns and labels:
[1] = molecular target: T1, Cannabinoid receptor 2 (Homo sapiens, UniProt P34972); experiment: Agonist activity at human CB2 receptor expressed in SF9 cells assessed as inhibition of CP-55940-stimulated GTP binding
Procedure, shortened: (§1)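 Sf9 membranes co-expressing hCB1 or hCB2 with Gαi3 (Bmax 1.7 pmol/ml). Europium-GTP (10 nM) binding in 50 mM Hepes, 0.1% BSA, 10 mM MgCl2, 150 mM NaCl, GDP, 0.0005% saponin, 1% DMSO. Compound tested from 0.01 nM upward. Incubated 45 min at room temperature, then filtered and washed; fluorescence read at 615 nm. 3 micromolar CP55940 defines 100% efficacy.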

[2] = molecular target: T2, Cannabinoid receptor 1 (Homo sapiens, UniProt P21554); experiment: Agonist activity at human CB1 receptor expressed in SF9 cells assessed as inhibition of CP-55940-stimulated GTP binding; procedure, shortened: as §1
T2 sequence (P21554 whole entry): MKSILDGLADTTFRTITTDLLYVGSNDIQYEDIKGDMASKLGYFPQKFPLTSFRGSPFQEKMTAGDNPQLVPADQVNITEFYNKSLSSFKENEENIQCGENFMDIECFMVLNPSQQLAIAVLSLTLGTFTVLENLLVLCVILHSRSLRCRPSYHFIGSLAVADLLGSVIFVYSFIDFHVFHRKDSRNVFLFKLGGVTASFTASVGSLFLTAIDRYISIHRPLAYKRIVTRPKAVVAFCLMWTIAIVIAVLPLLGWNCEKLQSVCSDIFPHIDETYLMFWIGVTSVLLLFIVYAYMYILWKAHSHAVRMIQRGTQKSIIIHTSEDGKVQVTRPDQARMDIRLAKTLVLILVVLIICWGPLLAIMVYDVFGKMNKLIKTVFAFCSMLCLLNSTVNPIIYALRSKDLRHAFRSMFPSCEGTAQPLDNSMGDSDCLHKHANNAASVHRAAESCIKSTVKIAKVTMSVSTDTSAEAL

[3] = species on record: Homo sapiens; experiment: Selectivity for human CB2 receptor over human CB1 receptor
[4] = molecular target: T2, Cannabinoid receptor 1; experiment: Agonist activity at human CB1 receptor expressed in CHO cells assessed as suppression of forskolin-stimulated cAMP accumulation; assay type: functional, cell-based
Procedure, shortened: (§2)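 Forskolin-induced cAMP measured in CHO cells expressing human CB1 or CB2. EC50 from a logistic fit of the concentration–response curve. Emax taken as the maximum of the dose–response. Means of n = 2–20 independent measurements.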

[5] = molecular target: T2, Cannabinoid receptor 1; experiment: Agonist activity at human CB1 receptor expressed in SF9 cells assessed as inhibition of CP-55940-stimulated GTP binding relative to control
Procedure, shortened: (§3)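 Sf9 insect-cell membranes co-expressing hCB1 or hCB2 with Gαi3 (Bmax 1.7 pmol/ml). Compound added in 50 mM Hepes/0.1% BSA to buffer with 10 mM MgCl2, 150 mM NaCl, GDP, 10 nM GTP-Europium and 0.0005% saponin. Final DMSO was 1%. Incubated 45 min at room temperature, then filtered, washed and read by fluorescence at 615 nm. 3 µM CP55940 set 100% efficacy. Logistic fit, n = 2–20.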

[6] = molecular target: T1, Cannabinoid receptor 2; experiment: Agonist activity at human CB2 receptor expressed in CHO cells assessed as suppression of forskolin-stimulated cAMP accumulation relative to control; assay type: functional, cell-based
Procedure, shortened: (§4)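 CHO cells expressing human CB1 or CB2. Read-out was suppression of forskolin-induced cAMP production in whole cells. Emax was taken as the maximum of the dose–response curve. Values are means of n = 2–20 independent measurements, derived by logistic fit.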

[7] = molecular target: T1, Cannabinoid receptor 2; experiment: Agonist activity at human CB2 receptor expressed in CHO cells assessed as suppression of forskolin-stimulated cAMP accumulation; assay type: functional, cell-based; procedure, shortened: as §2
[8] = molecular target: T1, Cannabinoid receptor 2; experiment: Agonist activity at human CB2 receptor expressed in SF9 cells assessed as inhibition of CP-55940-stimulated GTP binding relative to control; procedure, shortened: as §3
[9] = molecular target: T2, Cannabinoid receptor 1; experiment: Agonist activity at human CB1 expressed in CHO cells receptor assessed as suppression of forskolin-stimulated cAMP accumulation relative to control; assay type: functional, cell-based; procedure, shortened: as §4
[10] = Clearance in Sprague-Dawley rat at 0.5 mg/kg, iv; assay type: ADME, organism-based; design: dose 0.5 mg/kg, route intravenous; conditions: in vivo
Procedure, shortened: (§5)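 Single intravenous dose of 0.5 mg/kg given as a solution in DMSO to Sprague–Dawley rats; n = 2 animals.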

[11] = Intrinsic clearance in human liver microsomes; assay type: ADME, Microsome
[12] = AUC (0 to infinity) in Sprague-Dawley rat at 10 mg/kg, po; assay type: ADME, organism-based; design: time infinity, dose 10 mg/kg, route oral; conditions: plasma
Procedure, shortened: (§6)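 Oral dose of 10 mg/kg in a 2% HPMC, 1% Tween 80 vehicle given to Sprague–Dawley rats; n = 3 animals.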

[13] = Volume of distribution at steady state in Sprague-Dawley rat at 0.5 mg/kg, iv; assay type: ADME, organism-based; design: dose 0.5 mg/kg, route intravenous; conditions: in vivo, read-out: Vdss; procedure, shortened: as §5
[14] = Oral bioavailability in Sprague-Dawley rat at 10 mg/kg; assay type: ADME, organism-based; conditions: in vivo; procedure, shortened: as §6
[15] = Intrinsic clearance in rat liver microsomes; assay type: ADME, Microsome
[16] = system: Rattus norvegicus; experiment: Tmax in Sprague-Dawley rat at 10 mg/kg, po; assay type: ADME, organism-based; design: dose 10 mg/kg, route oral; conditions: in vivo; procedure, shortened: as §6
[17] = Protein binding in rat plasma; assay type: ADME, cell-free; conditions: read-out: PPB (converted)
[18] = Half life in Sprague-Dawley rat at 0.5 mg/kg, iv; assay type: ADME, organism-based; design: dose 0.5 mg/kg, route intravenous; conditions: in vivo; procedure, shortened: as §5
[19] = Cmax in Sprague-Dawley rat at 10 mg/kg, po; assay type: ADME, organism-based; design: dose 10 mg/kg, route oral; conditions: in vivo; procedure, shortened: as §6
[20] = Protein binding in human plasma; assay type: ADME, cell-free; conditions: read-out: PPB (converted)
[21] = molecular target: T2, Cannabinoid receptor 1; experiment: Agonist activity at human CB1 receptor; assay type: functional
[22] = molecular target: T2, Cannabinoid receptor 1; experiment: Agonist activity at human CB1 receptor relative to control; assay type: functional
[23] = molecular target: T1, Cannabinoid receptor 2; experiment: Agonist activity at human CB2 receptor relative to control; assay type: functional
[24] = molecular target: T1, Cannabinoid receptor 2; experiment: Agonist activity at human CB2 receptor; assay type: functional

T1 sequence (P34972 whole entry): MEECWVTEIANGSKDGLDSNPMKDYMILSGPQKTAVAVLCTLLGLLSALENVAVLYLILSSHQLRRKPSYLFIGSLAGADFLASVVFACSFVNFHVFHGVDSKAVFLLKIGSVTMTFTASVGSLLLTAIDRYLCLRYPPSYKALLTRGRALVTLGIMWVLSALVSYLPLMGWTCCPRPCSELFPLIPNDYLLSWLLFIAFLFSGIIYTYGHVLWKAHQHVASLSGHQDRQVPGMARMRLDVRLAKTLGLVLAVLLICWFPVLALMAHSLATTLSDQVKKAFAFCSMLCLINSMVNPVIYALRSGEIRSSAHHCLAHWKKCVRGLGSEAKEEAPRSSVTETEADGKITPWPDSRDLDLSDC

Row | Compound | EC50 [1] [nM] | EC50 [2] [nM] | EC50 [4] [nM] | Emax [5] [%] | Emax [6] [%] | EC50 [7] [nM] | Emax [8] [%] | Emax [9] [%] | other results
1 | CC(C)(C(=O)Nc1cnc2ccccc2c1)S(=O)(=O)c1ccc(C(F)(F)F)cc1 | 96 | 710 | 82 | 86 | 96 | 8 | 88 | 93 | Selectivity ratio [3]: 10
2 | CC(C)(C)c1cc(NC(=O)C(C)(C)S(=O)(=O)c2ccc(Cl)cc2)no1 | 29 | 1920 | > 2000 | 57 | 85 | 11 | 99 | 23 | 
3 | CC(C)(C(=O)Nc1cnc2ccccc2c1)S(=O)(=O)c1ccc(C(F)(F)F)cc1Cl | 19 | 1570 | > 2000 | 71 | 94 | 73 | 94 | 41 | 
4 | CC(C)(C(=O)Nc1ccc(Cl)cc1OC(F)(F)F)S(=O)(=O)c1ccc(Cl)cc1 | 1620 | > 10000 |  | 2 |  |  | 44 |  | 
5 | CC(C)(C(=O)Nc1ccc(C(F)(F)F)cc1)S(=O)(=O)c1ccc(Cl)cc1 | 115 | > 10000 | > 1000 | 14 | 93 | 57 | 77 | 19 | 
6 | Cc1ccc(-c2cncc(NC(=O)C(C)(C)S(=O)(=O)c3ccc(Cl)cc3)c2)s1 | 9 | 322 | 331 | 80 | 99 | 5 | 102 | 106 | 
7 | CC(C)(C(=O)Nc1ccc(Cl)c(C(F)(F)F)c1)S(=O)(=O)c1ccc(Cl)cc1 | 20 | 700000 | > 2000 | 22 | 96 | 5 | 102 | 39 | clearance [10]: 9 mL/min/kg; microsomal CLint [11]: 14 µL/min/mg; AUC(0-inf) [12]: 9680 ng·h/mL; Vd [13]: 9.3 L/kg; bioavailability [14]: 52%; microsomal CLint [15]: 14 µL/min/mg; Tmax [16]: 1.7%; fraction unbound [17]: 0.003; half-life [18]: 14 h; Cmax [19]: 560 ng/mL; fraction unbound [20]: 0.002
8 | CCn1c2ccccc2c2cc(NC(=O)CCc3nc(-c4ccccc4F)no3)ccc21 |  |  |  |  |  |  |  |  | EC50 [21]: > 2000 nM; Emax [22]: 2%
9 | CC(C)(C(=O)Nc1cnc2ccccc2c1)S(=O)(=O)c1ccc(Cl)cc1 | 57 | 1680 | > 1000 | 47 | 93 | 13 | 90 | 47 | 
10 | Cc1cc(NC(=O)C(C)(C)S(=O)(=O)c2ccc(Cl)cc2)no1 | 3860 | > 10000 |  | 1 |  |  | 19 |  | 
11 | CC(C)(C(=O)Nc1ccc(Cl)c(-c2ccco2)c1)S(=O)(=O)c1ccc(Cl)cc1 | 4 | 96 | 230 | 82 | 101 | 5 | 101 | 98 | 
12 | CC1(c2nnc(NC(=O)C(C)(C)S(=O)(=O)c3ccc(Cl)cc3)s2)CCOC1 (stereo not given) | 216 | > 10000 |  | 10 |  |  | 99 |  | 
13 | Cc1cnc(NC(=O)C(C)(C)S(=O)(=O)c2ccc(Cl)cc2)s1 | > 10000 | > 10000 |  | 7 |  |  | 4 |  | 
14 | CC(C)(C(=O)Nc1cnc2ccccc2c1)S(=O)(=O)c1ccc(F)cc1Cl | 104 | > 10000 |  | 7 |  |  | 108 |  | 
15 | CC(C)(C(=O)Nc1ccc(Cl)cc1C#N)S(=O)(=O)c1ccc(Cl)cc1 | > 10000 | > 10000 |  | 0 |  |  | 14 |  | 
16 | CC(C)(C(=O)Nc1cccc(C(F)(F)F)c1)S(=O)(=O)c1ccc(Cl)cc1 | 170 | > 10000 | > 1000 | 15 | 93 | 35 | 89 | 21 | 
17 | CC(C)(C(=O)Nc1ccc(Cl)c(Br)c1)S(=O)(=O)c1ccc(Cl)cc1 | 86 | > 10000 |  | 7 |  |  | 77 |  | 
18 | O=C(Nc1cnc2ccccc2c1)C1(S(=O)(=O)c2ccccc2)CC1 |  |  |  |  |  |  |  |  | Emax [23]: 31%; EC50 [24]: 4 nM; EC50 [21]: > 10000 nM; Emax [22]: 6%
19 | COc1ccc(S(=O)(=O)C(C)(C)C(=O)Nc2cnc3ccccc3c2)c(Cl)c1 | 148 | > 10000 |  | 12 |  |  | 91 |  | 
20 | CCn1c2ccccc2c2cc(NC(=O)C3(S(=O)(=O)c4ccccc4)CC3)ccc21 |  |  |  |  |  |  |  |  | Emax [23]: 95%; EC50 [24]: 8 nM; EC50 [21]: 390 nM; Emax [22]: 40%
21 | CC(C)(C(=O)NCc1ccccc1)S(=O)(=O)c1ccc(Cl)cc1 | > 10000 | > 10000 |  | 7 |  |  | 0 |  | 
22 | Cc1ccccc1-c1nnc(NC(=O)C(C)(C)S(=O)(=O)c2ccc(Cl)cc2)s1 | 189 | 1650 |  | 48 |  |  | 81 |  | 
23 | Cn1nc(C(C)(C)C)cc1NC(=O)C(C)(C)S(=O)(=O)c1ccc(Cl)cc1 | 26 | 223000 | > 2000 | 37 | 92 | 25 | 104 | 12 | clearance [10]: 20 mL/min/kg; microsomal CLint [11]: 14 µL/min/mg; AUC(0-inf) [12]: 3570 ng·h/mL; Vd [13]: 2 L/kg; bioavailability [14]: 43%; microsomal CLint [15]: 20 µL/min/mg; Tmax [16]: 0.67%; fraction unbound [17]: 0.06; half-life [18]: 1.9 h; Cmax [19]: 971 ng/mL; fraction unbound [20]: 0.064
24 | CC(C)(C(=O)Nc1cnc2ccccc2c1)S(=O)(=O)c1ccc(F)cc1 | 109 | 2780 | > 2000 | 22 | 97 | 33 | 102 | 19 | 
25 | CC(C)(C(=O)NCc1ccc(F)c(Cl)c1)S(=O)(=O)c1ccc(Cl)cc1 | 1300 | > 10000 |  | 2 |  |  | 76 |  | 
